CHO parental Ca: counter-screen for OX1R antagonists: effect in parental CHO cells. parental CHO-K1, ATP-induced calcium, Fluo-8 fluorescence. inhibition, % at 5.6 µM. hit rate 0.63% among 330,000. AID 463079;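 active = inhibition above that plate's mean sample inhibition plus 3 SD, cut at about 26% in these data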;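 also: 0% = ATP-challenged DMSO wells and 100% = DMSO wells without ATP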
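Test system: parental CHO cells; detection: calcium-sensitive Fluo-8 fluorescence; evaluation: percent inhibition of calcium signal; also added: ATP as calcium-mobilizing challenge; repeats: one well per compound; control set: ATP-challenged DMSO wells low, unchallenged DMSO wells high; compound: single nominal dose of 5.6 µM per compound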
OX1R antag-1: human HCRTR1 antagonism | inhibition, % at 5 µM | O43613 | CHO/OX1R cells, Fluo-8 calcium fluorescence, orexin A | hit rate 0.43% among 330,000;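 active = inhibition above its plate's threshold, mean inhibition of all tested compounds on the plate plus 3 SD, cut at about 37% in these data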;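 also: 0% = orexin A challenge wells and 100% = SB-334867-A antagonist wells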
zfTRPN1 agonist: zebrafish TRPN1 (NompC) channel agonism | HEK293 zebrafish TRPN1-YFP, Fluo-8 calcium fluorescence; 100% = response to 87 µM carbachol | activation, % at 3 µM | hit rate 0.18% among 220,000;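 active = activation above its plate's cutoff, the mean activation of test wells on that plate plus 3 SD, cut at about 19% in these data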;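 also: 0% = DMSO alone and 100% = 87 µM carbachol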
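Control set: carbachol 87 µM as high control, DMSO as low control; system: HEK293 stable line with zebrafish TRPN1-YFP; read-out: % activation versus carbachol response; detection: intracellular calcium fluorescence with Fluo-8; doses: single test compound dose, 3 µM nominal, 0.3% DMSO; schedule: dye 1 h 37 °C plus 30 min RT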
GPR7 antagonist: human neuropeptides B/W receptor 1 antagonism; P48145; GPR7-expressing cells, fluorescence antagonist assay; inhibition, % at 4.4 µM; hit rate 1.1% among 290,000; AID 1861; in the data active = inhibition above about 16%, passing the limit was not always enough;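 also: cells stimulated with the agonist NPW; 0% = agonist with vehicle and 100% = vehicle without agonist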
OX1R antag-2: antagonists of human orexin 1 receptor (OX1R) | O43613 | AID 485270 | hit rate 1.8% among 330,000 | OX1R-expressing cells, FRET antagonist read-out | inhibition, % at 6.6 µM; in the data active = inhibition mostly above about 38%, no sharp cut-off; inactive = mostly below about 40%;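 also: 0% = agonist challenge alone and 100% = reference antagonist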
TRPML3 agonist: agonists of human TRPML3 channel. Q8TDD5. HEK293 TRPML3-YFP, Fluo-8 calcium fluorescence; 100% = the carbachol control signal. activation, % at 3 µM. hit rate 0.29% among 220,000. AID 1448;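 active = activation above its plate's cutoff, the mean activation of the plate's test wells plus 3 SD, cut at about 12% in these data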;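 also: 0% = DMSO only wells and 100% = carbachol wells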
Target sequence (Q8TDD5 whole entry, looked up): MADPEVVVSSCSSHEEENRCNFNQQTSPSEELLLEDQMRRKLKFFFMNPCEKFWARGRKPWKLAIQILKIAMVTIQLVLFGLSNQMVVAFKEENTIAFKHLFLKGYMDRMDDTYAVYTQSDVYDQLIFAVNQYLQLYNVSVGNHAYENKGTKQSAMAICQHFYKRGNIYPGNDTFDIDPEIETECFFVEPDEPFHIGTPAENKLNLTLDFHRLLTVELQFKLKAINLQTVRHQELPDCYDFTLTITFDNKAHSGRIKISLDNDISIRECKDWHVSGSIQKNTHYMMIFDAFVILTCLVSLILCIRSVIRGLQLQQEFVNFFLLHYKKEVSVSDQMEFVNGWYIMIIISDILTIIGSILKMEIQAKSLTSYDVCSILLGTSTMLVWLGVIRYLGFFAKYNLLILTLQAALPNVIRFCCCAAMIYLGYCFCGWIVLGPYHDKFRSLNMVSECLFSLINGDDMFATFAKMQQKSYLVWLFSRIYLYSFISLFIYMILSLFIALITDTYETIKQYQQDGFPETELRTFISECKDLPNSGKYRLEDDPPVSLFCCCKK
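system = HEK293 cells stably carrying human TRPML3-YFP | doses = one concentration, 3 µM nominal, 0.3% DMSO | timing = dye loading 1 h 37 °C then 30 min ambient, 125 s read | detection = Fluo-8 calcium dye fluorescence, ex 470-495, em 515-575 nm | benchmarks = high control carbachol 87 µM, low control DMSO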
An asterisk follows results filed as active; x = no result given. A selection: hits, their analogues and other compounds. The true share with any hit is near 3.2%.

SMILES	CHO parental Ca	OX1R antag-1	zfTRPN1 agonist	GPR7 antagonist	OX1R antag-2	TRPML3 agonist
CCCNC(=O)c1nnsc1S(=O)c1ccc(Cl)cc1 (centres undefined)	x	x	2	16	x	6
CC(CC(=O)Nc1ccc(Cl)c([N+](=O)[O-])c1)c1ccccc1 (centres undefined)	60*	66*	6	-3	91*	0
CCOC(=O)c1ccccc1NC(=O)COC(=O)C(CCSC)NC(=O)COc1ccccc1 (centres undefined)	-16	-21	x	x	34	x
CC(C)CCNC(=O)COc1ccc(N(C)S(=O)(=O)c2ccc(F)cc2)cc1	-20	-23	0	-3	18	2
COc1ccc(NC(=O)c2cc(-c3cc(C)cc(C)c3O)n[nH]2)cc1Cl	15	8	1	2	79*	1
Cc1cccc(-c2cc3nc(C)cc(C)n3n2)c1	-6	21	0	-7	65*	-1
CCN(CC(=O)NCc1ccc(Cl)cc1)C(=O)CCC(=O)c1ccc(F)cc1	-32	-33	x	x	15	x
N#Cc1ccc(Nc2nc(-c3ccc(O)cc3O)cs2)cc1C(F)(F)F	2	32	x	x	53*	x
O=c1[nH]c2c(Br)cnc([N+](=O)[O-])c2[nH]1	-7	-10	0	-7	43*	0
N#C/C(=C\c1ccc(N2CCOCC2)o1)C(=O)Nc1ccc(O)cc1	11	12	10	7	61*	4
CCN1C(=C2C(=O)c3ccccc3C2=O)C=Cc2ccccc21	-6	-12	2	-1	62*	1
CN(CCOC(=O)CN1C(=O)c2ccccc2C1=O)C1=NS(=O)(=O)c2ccccc21	-1	-12	1	-7	8	1
Nc1c(O)cccc1C(=O)O	1	4	x	x	61*	x
O=C(Nc1cnn(Cc2ccc(Cl)cc2)c1)c1ccc([N+](=O)[O-])cc1	64*	14	1	5	16	0
CCOc1ccc2[nH]c(=O)c(C(c3nnnn3C3CCCCC3)N3CCN(CC)CC3)cc2c1 (centres undefined)	-17	-17	2	-11	12	0
Cn1c(SCC(=O)NCCc2ccccc2)ncc(C(=O)Nc2ccccc2)c1=O	-11	-15	x	x	12	x
COc1ccc(CCNC(=O)Cc2ccc(OCc3ccccc3)c(OC)c2[N+](=O)[O-])cc1OCc1ccccc1	46*	35	0	3	25	0
O=C(CN1CCOCC1)Nc1nc2ccc([N+](=O)[O-])cc2s1	-13	-40	1	-9	62*	1
CC(=O)OC1COC(OC2C(O)C(C)OC(OC3C(OC4CCC5(C)C(CCC6(C)C5CC=C5C7CC(C)(C)CCC7(C(=O)O)CCC56C)C4(C)CO)OCC(O)C3O)C2O)C(O)C1OC(C)=O (centres undefined)	101*	105*	123*	-14	22	95*
Cc1ccccc1S(=O)(=O)N1[C@@H](c2ccccc2)C(C(=O)O)=CC[C@H]1c1ccc(Cl)cc1	-20	7	x	x	76*	x
CCc1cc(Cn2nc(-c3ccccc3)cc2C(=O)NCCOC)on1	-3	-5	x	x	11	x
CCCCNC(=O)C1c2ccccc2Oc2ccccc21	-13	-24	-1	-1	13	-1
COCCCN1C(=O)c2ccc(C(=O)NCc3ccco3)cc2C1=O	-15	-17	2	-7	42*	1
C[C@H](N)C(=O)OCc1ccc([N+](=O)[O-])cc1	4	-2	1	-15	13	1
Cc1cc(C(=O)Cn2nc(C(=O)O)c3ccccc3c2=O)c(C)n1-c1ccccc1	-8	-6	0	-4	24	0
CSc1ccc(Cl)c(C(=O)NCCOc2cc(C)ccc2C(C)C)c1	53*	46*	0	-10	27	0
CCCC(=O)N(Cc1cc2cccc(C)c2[nH]c1=O)c1ccccc1OC	-16	-3	5	21*	15	1
Cc1ccc([C@@H]2CC=C(C(=O)O)[C@H](c3ccc(F)cc3)N2S(=O)(=O)c2ccccc2C)cc1	-8	0	x	x	57*	x
